Assay results from ChEMBL document CHEMBL1795280, “Design, synthesis and activity of a potent, selective series of N-aryl pyridinone inhibitors of p38 kinase” (Bioorg Med Chem Lett, 2011).
Blank lines part the entries; values can stand above or below the compound they belong to. Calls of active or inactive are those of the source. The rule behind the calls is not given here.

Experiments:
[1] = target: T1, Mitogen-activated protein kinase 14 (Homo sapiens, UniProt Q16539); assay: Inhibition of p38alpha assessed as phosphorylation of […] after 60 mins by fluorescence assay
T1 sequence (Q16539 whole entry): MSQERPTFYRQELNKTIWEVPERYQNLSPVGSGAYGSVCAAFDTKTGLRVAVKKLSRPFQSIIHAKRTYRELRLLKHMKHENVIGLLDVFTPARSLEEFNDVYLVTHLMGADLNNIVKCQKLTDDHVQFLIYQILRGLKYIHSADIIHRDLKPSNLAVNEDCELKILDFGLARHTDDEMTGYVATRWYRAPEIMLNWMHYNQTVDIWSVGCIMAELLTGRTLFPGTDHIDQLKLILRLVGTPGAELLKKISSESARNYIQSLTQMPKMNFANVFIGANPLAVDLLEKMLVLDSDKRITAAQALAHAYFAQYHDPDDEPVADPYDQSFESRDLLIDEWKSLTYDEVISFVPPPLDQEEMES
Summary of the method: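 Cascade assay in which activated p38α (6 pM final) activates unactivated MK2 (1 nM), which phosphorylates FITC-labelled Hsp27 peptide (1 nM) with […]. Inhibitor 0.2–10,000 nM. Room temperature, 60 min, EDTA quench. Phospho-peptide quantified by Caliper LabChip; IC50.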

[2] = target: Cyclin-dependent kinase 2 (Homo sapiens) (UniProt P24941); assay: Inhibition of CDK2 at 10 uM
[3] = Solubility of the compound; assay type: physicochemical
[4] = target: Serine/threonine-protein kinase mTOR (Homo sapiens) (UniProt P42345); assay: Inhibition of mTOR at 10 uM
Rattus norvegicus [5] = assay: Antiinflammatory activity in Lewis rat assessed as inhibition of LPS-induced TNFalpha production at 5 mg/kg, po administered 4 hrs before LPS challenge by ELISA; assay type: functional
Summary of the method: (§1)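 Adult male Lewis rats (225–250 g), fasted 18 h with free access to water. Compound or vehicle given by oral gavage (1 mL). LPS (E. coli 0111:B4) given 1 mg/kg i.v. in saline 2, 4 or 6 h later. Serum taken by cardiac puncture 90 min after LPS. TNFα quantified against a recombinant rat TNF standard curve with a four-parameter fit. Two vehicle groups per experiment, three experiments.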

[6] = target: Vascular endothelial growth factor receptor 2 (Homo sapiens) (UniProt P35968); assay: Inhibition of VEGFR2 at 10 uM
[7] = Bioavailability in iv and po dosed Sprague-Dawley rat; assay type: ADME, organism-based; conditions: in vivo
[8] = Half life in iv and po dosed Sprague-Dawley rat; assay type: ADME, organism-based; conditions: in vivo
[9] = target: Tyrosine-protein kinase Lck (Homo sapiens) (UniProt P06239); assay: Inhibition of LCK at 10 uM
[10] = target: Mitogen-activated protein kinase 11 (Homo sapiens) (UniProt Q15759); assay: Inhibition of p38beta at 10 uM
[11] = Metabolic stability in rat liver microsomes assessed as compound remaining at 2 uM after 45 mins by LC/MS analysis; assay type: ADME, Microsome; conditions: read-out: Stability
[12] = target: Mitogen-activated protein kinase 3 (Homo sapiens) (UniProt P27361); assay: Inhibition of ERK1 at 10 uM
[13] = Inhibition of JNK at 10 uM
[14] = target: Inhibitor of nuclear factor kappa-B kinase subunit beta (Homo sapiens) (UniProt O14920); assay: Inhibition of IKK-beta at 10 uM
[15] = target: Rho-associated protein kinase 2 (Homo sapiens) (UniProt O75116); assay: Inhibition of ROCK2 at 10 uM
[16] = target: Tyrosine-protein kinase JAK2 (Homo sapiens) (UniProt O60674); assay: Inhibition of JAK2 at 10 uM
[17] = target: Non-receptor tyrosine-protein kinase TYK2 (Homo sapiens) (UniProt P29597); assay: Inhibition of TYK2 at 10 uM
Non-receptor tyrosine-protein kinase TYK2 (Homo sapiens), sequence (P29597 whole entry): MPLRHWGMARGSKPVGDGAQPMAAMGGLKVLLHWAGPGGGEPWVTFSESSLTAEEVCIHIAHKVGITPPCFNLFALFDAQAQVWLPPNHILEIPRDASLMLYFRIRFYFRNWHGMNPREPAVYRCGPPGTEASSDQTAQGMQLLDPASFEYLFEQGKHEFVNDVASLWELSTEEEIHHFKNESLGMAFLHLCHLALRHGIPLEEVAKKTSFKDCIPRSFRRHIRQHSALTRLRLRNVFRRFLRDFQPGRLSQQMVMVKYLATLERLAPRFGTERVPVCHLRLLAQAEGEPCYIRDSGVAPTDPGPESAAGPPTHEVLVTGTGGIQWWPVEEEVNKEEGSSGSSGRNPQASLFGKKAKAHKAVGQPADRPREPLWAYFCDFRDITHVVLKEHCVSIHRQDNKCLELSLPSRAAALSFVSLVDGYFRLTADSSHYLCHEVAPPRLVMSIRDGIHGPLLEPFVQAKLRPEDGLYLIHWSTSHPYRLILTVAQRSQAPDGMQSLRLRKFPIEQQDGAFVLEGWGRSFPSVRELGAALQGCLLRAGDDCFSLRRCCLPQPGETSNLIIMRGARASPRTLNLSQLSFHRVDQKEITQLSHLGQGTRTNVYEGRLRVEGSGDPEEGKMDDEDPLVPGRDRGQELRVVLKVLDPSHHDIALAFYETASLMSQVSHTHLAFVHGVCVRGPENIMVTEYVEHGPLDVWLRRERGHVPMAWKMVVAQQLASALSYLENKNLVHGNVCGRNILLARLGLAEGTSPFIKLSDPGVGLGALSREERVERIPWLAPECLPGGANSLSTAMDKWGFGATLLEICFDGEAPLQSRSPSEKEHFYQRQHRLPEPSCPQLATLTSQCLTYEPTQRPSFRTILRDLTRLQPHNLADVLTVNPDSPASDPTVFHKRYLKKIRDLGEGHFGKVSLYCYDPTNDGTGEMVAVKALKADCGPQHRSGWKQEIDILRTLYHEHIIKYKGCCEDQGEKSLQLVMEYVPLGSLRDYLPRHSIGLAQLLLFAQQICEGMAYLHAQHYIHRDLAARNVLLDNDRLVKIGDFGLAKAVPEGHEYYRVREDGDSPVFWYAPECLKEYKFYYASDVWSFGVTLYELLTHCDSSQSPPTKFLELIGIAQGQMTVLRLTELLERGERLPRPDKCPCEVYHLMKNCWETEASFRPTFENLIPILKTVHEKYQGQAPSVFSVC

[18] = target: Tyrosine-protein kinase JAK3 (Homo sapiens) (UniProt P52333); assay: Inhibition of JAK3 at 10 uM
Tyrosine-protein kinase JAK3 (Homo sapiens), sequence (P52333 whole entry): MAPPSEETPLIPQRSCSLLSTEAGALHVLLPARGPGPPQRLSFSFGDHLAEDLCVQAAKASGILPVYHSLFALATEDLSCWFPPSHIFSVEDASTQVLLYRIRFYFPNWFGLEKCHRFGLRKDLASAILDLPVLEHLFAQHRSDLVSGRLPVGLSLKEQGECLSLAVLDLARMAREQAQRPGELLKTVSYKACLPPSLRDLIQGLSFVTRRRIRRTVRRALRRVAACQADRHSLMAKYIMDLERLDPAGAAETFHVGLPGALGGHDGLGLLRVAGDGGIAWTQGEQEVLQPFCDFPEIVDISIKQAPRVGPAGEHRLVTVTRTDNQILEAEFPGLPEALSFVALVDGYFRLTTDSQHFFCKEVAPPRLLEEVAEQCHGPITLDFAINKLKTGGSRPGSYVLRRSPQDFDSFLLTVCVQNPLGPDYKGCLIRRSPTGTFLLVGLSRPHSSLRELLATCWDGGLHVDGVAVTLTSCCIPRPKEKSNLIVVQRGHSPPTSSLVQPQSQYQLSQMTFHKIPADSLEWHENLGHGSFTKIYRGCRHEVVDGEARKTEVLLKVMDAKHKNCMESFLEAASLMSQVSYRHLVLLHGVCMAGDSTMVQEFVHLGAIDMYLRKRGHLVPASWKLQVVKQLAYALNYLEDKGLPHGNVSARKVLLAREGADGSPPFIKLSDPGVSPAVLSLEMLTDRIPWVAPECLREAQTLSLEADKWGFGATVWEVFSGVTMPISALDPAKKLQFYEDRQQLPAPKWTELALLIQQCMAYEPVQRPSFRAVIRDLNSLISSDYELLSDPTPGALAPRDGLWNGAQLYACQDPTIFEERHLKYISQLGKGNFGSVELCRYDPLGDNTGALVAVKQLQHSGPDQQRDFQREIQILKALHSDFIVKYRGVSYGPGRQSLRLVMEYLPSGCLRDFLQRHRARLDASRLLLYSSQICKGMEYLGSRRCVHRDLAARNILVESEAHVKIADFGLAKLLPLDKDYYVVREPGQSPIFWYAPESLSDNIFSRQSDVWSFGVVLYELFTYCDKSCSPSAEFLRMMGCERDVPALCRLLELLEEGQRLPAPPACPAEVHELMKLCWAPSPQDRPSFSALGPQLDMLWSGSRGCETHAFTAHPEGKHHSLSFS

[19] = target: Vascular endothelial growth factor receptor 1 (Homo sapiens) (UniProt P17948); assay: Inhibition of FLT1 at 10 uM
[20] = target: Epidermal growth factor receptor (Homo sapiens) (UniProt P00533); assay: Inhibition of EGFR at 10 uM
[21] = target: RAF proto-oncogene serine/threonine-protein kinase (Homo sapiens) (UniProt P04049); assay: Inhibition of c-RAF at 10 uM
RAF proto-oncogene serine/threonine-protein kinase (Homo sapiens), sequence (P04049 whole entry): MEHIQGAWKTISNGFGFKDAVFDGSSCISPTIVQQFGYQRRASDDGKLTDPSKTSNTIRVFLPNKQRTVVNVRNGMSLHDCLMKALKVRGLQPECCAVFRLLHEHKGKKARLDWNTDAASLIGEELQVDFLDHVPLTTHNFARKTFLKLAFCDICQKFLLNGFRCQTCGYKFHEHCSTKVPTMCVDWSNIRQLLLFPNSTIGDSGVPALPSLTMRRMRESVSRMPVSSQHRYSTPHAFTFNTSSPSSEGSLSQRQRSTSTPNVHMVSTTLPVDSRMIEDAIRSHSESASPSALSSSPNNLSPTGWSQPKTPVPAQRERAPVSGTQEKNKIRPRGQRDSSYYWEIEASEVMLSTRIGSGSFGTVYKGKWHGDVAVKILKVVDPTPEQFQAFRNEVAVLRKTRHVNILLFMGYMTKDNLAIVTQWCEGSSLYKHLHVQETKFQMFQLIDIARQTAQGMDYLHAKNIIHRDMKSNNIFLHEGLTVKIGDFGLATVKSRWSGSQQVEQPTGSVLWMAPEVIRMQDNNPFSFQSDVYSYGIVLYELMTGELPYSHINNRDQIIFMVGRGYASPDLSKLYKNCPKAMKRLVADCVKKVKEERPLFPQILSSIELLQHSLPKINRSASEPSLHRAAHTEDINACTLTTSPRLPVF

PBMC = assay: Antiinflammatory activity in human PBMC assessed as inhibition of LPS-induced TNFalpha production treated 1 hr before LPS challenge measured after 18 hrs; assay type: functional, cell-based
Summary of the method: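 PBMCs isolated by Ficoll from heparinized blood of two healthy donors, in DMEM with 5% endotoxin-free FBS, 2.5 × 10⁵ cells/well. Pretreated 1 h with compound (0.0001–25 µM range), then stimulated 18 h with 22 ng/ml LPS. Final DMSO 0.25%. Secreted TNFα measured by MSD; IC50 reported.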

[22] = target: Tyrosine-protein kinase BTK (Homo sapiens) (UniProt Q06187); assay: Inhibition of BTK at 10 uM
[23] = target: T1, Mitogen-activated protein kinase 14; assay: Inhibition of p38alpha at 10 uM
[24] = target: MAP kinase-activated protein kinase 2 (Homo sapiens) (UniProt P49137); assay: Inhibition of MK2 at 10 uM
[25] = target: High affinity nerve growth factor receptor (Homo sapiens) (UniProt P04629); assay: Inhibition of TRKA at 10 uM
[26] = target: Interleukin-1 receptor-associated kinase 4 (Homo sapiens) (UniProt Q9NWZ3); assay: Inhibition of IRAK4 at 10 uM
[27] = target: Rho-associated protein kinase 1 (Homo sapiens) (UniProt Q13464); assay: Inhibition of ROCK1 at 10 uM
[28] = Inhibition of PDGFR at 10 uM
[29] = target: Mitogen-activated protein kinase 13 (Homo sapiens) (UniProt O15264); assay: Inhibition of p38delta at 10 uM
[30] = target: Aurora kinase A (Homo sapiens) (UniProt O14965); assay: Inhibition of AURKA at 10 uM
Aurora kinase A (Homo sapiens), sequence (O14965 whole entry): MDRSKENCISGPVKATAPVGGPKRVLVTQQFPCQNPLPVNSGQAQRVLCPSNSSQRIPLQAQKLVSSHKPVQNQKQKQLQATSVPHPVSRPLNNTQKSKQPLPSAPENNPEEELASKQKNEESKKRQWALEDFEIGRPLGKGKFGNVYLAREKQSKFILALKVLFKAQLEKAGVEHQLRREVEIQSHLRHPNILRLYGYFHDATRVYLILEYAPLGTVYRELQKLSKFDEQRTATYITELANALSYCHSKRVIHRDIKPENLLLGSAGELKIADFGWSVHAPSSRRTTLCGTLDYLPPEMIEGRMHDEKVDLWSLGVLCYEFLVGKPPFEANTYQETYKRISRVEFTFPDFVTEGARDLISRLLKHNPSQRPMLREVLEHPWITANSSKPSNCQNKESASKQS

[31] = Clearance in iv and po dosed Sprague-Dawley rat; assay type: ADME, organism-based; conditions: in vivo
Rattus norvegicus [32] = assay: Antiarthritic activity in Lewis rat assessed as inhibition of streptococal cell wall-induced increase of paw volume at 60 mg/kg, po qd for 10 days administered 10 days after streptococal cell wall challenge by displacement plethysmometer analysis; assay type: functional; conditions: 240 h
Summary of the method: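 Female Lewis rats given intraperitoneal group A streptococcal cell wall peptidoglycan-polysaccharide ([…] bodyweight). Only animals developing the acute phase were treated. Oral gavage (0.5 mL) daily from day 10 to day 21 post-SCW, with methylcellulose/Tween 20 vehicle as comparison. Four to eight animals per group, two paw volumes per animal. Paw volume measured on day 21 by water displacement plethysmometer.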

[33] = target: Tyrosine-protein kinase ZAP-70 (Homo sapiens) (UniProt P43403); assay: Inhibition of ZAP70 at 10 uM
[34] = target: Mitogen-activated protein kinase 12 (Homo sapiens) (UniProt P53778); assay: Inhibition of p38-gamma at 10 uM
[35] = target: Dual specificity mitogen-activated protein kinase kinase 1 (Homo sapiens) (UniProt Q02750); assay: Inhibition of MEK1 at 10 uM
[36] = Metabolic stability in human liver microsomes assessed as compound remaining at 2 uM after 45 mins by LC/MS analysis; assay type: ADME, Microsome; conditions: read-out: Stability
[37] = target: Tyrosine-protein kinase JAK1 (Homo sapiens) (UniProt P23458); assay: Inhibition of JAK1 at 10 uM
Tyrosine-protein kinase JAK1 (Homo sapiens), sequence (P23458 whole entry): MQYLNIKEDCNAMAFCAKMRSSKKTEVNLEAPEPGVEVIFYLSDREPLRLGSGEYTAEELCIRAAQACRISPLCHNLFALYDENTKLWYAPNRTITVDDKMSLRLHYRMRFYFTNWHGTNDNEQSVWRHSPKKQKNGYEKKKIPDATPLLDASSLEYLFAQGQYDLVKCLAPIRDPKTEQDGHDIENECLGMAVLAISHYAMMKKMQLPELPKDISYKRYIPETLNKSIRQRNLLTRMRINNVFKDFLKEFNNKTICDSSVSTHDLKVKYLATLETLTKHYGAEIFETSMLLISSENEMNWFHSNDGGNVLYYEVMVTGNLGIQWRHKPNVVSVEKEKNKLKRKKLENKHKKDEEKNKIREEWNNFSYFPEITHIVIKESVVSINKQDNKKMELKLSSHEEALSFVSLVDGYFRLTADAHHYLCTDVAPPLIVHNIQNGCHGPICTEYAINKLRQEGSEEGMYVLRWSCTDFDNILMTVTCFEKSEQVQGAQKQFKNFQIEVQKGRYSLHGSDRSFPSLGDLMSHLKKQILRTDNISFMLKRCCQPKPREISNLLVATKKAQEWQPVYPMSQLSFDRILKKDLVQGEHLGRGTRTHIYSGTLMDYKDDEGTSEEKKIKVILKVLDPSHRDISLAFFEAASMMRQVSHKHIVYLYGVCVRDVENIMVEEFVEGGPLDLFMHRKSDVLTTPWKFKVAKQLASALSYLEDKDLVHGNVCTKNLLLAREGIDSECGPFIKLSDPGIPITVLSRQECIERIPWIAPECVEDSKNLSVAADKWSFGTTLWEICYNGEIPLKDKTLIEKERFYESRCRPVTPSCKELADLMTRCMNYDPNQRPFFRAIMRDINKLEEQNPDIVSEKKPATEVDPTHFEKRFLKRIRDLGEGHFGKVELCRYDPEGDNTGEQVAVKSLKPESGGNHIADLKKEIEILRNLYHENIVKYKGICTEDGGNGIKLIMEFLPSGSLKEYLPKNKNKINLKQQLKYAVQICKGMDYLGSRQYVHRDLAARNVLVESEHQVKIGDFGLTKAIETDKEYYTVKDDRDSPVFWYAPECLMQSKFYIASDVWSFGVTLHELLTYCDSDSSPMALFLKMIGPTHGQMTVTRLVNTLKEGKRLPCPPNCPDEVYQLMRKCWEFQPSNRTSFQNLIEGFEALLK

Rattus norvegicus [38] = assay: Antiinflammatory activity in Lewis rat assessed as inhibition of LPS-induced TNFalpha production at 20 mg/kg, po administered 2 hrs before LPS challenge by ELISA; assay type: functional; summary of the method: as §1
[39] = Bioavailability in Sprague-Dawley rat at 5 mg/kg, po; assay type: ADME, organism-based; conditions: in vivo
[40] = Bioavailability in Sprague-Dawley rat po as suspension; conditions: in vivo

Structure (SMILES): Cc1cc(OCc2ccc(F)cc2F)c(Cl)c(=O)n1-c1c(F)cc(N2CCN(C)CC2)cc1F
IC50 [1]: 0.023 µM

Structure (SMILES): Cc1cc(OCc2ccc(F)cc2F)c(Br)c(=O)n1-c1c(F)cc(OCC(N)=O)cc1F
IC50 [1]: 0.003 µM

Structure (SMILES): Cc1cc(OCc2ccc(F)cc2F)c(Br)c(=O)n1-c1c(F)cc(N(C)C)cc1F
IC50 [1]: 0.008 µM

Structure (SMILES): Cc1cc(OCc2ccc(F)cc2F)c(Br)c(=O)n1-c1c(F)cc(OCCO)cc1F
inhibition in vivo at 5 mg/kg (Rattus norvegicus [5]): 44% | IC50 [1]: 0.007 µM | remaining at 0.75 h, 2 µM [11]: 96% | IC50 (PBMC): 0.061 µM | remaining at 0.75 h, 2 µM [36]: 87%

Structure (SMILES): Cc1cc(OCc2ccc(F)cc2F)c(Br)c(=O)n1-c1ccc(C(=O)N(C)C)cc1
IC50 [1]: 0.746 µM

Structure (SMILES): Cc1cc(OCc2ccc(F)cc2F)c(Br)c(=O)n1-c1ccc(CNC(=O)CO)cc1
inhibition in vivo at 5 mg/kg (Rattus norvegicus [5]): 43% | IC50 [1]: 0.02 µM | remaining at 0.75 h, 2 µM [11]: 83% | IC50 (PBMC): 0.091 µM | remaining at 0.75 h, 2 µM [36]: 88%

Structure (SMILES): Cc1cccc(C)c1-n1c(C)cc(OCc2ccc(F)cc2F)c(Br)c1=O
IC50 [1]: 0.002 µM | remaining at 0.75 h, 2 µM [11]: 1% | IC50 (PBMC): 0.025 µM | inhibition in vivo at 20 mg/kg (Rattus norvegicus [38]): 66% | remaining at 0.75 h, 2 µM [36]: 3%

Structure (SMILES): Cc1cc(OCc2ccc(F)cc2F)c(Br)c(=O)n1-c1cccc(C(=O)N(C)C)c1
IC50 [1]: 0.102 µM

Structure (SMILES): Cc1cc(OCc2ccc(F)cc2F)c(Br)c(=O)n1-c1cccc(CNC(=O)CN)c1
IC50 [1]: 0.261 µM

Structure (SMILES): Cc1cc(OCc2ccc(F)cc2F)c(Br)c(=O)n1-c1ccc(CN)cc1
IC50 [1]: 0.051 µM

Further lines, with some results ahead:

IC50 [1]: 0.681 µM
Structure (SMILES): Cc1cc(OCc2ccc(F)cc2F)c(Br)c(=O)n1-c1cccc(CN)c1

inhibition [2]: < 50% | solubility [3]: < 0.01 mg/mL | inhibition [4]: < 50% | IC50 [1]: 0.008 µM | inhibition [6]: < 50% | bioavailability [7]: 32% | half-life [8]: 1.5 h | inhibition [9]: < 50% | inhibition [10]: Active | remaining at 0.75 h, 2 µM [11]: 69% | inhibition [12]: < 50% | inhibition [13]: < 50% | inhibition [14]: < 50% | inhibition [15]: < 50% | inhibition [16]: < 50% | inhibition [17]: < 50% | inhibition [18]: < 50% | inhibition [19]: < 50% | inhibition [20]: < 50% | inhibition [21]: < 50% | inhibition [22]: < 50% | inhibition [23]: Active | inhibition [24]: < 50% | inhibition [25]: < 50% | inhibition [26]: < 50% | inhibition [27]: < 50% | inhibition [28]: < 50% | inhibition [29]: < 50% | inhibition [30]: < 50% | clearance [31]: 0.354 L/h/kg | inhibition [33]: < 50% | inhibition [34]: < 50% | inhibition [35]: < 50% | remaining at 0.75 h, 2 µM [36]: 70% | inhibition [37]: < 50%
Structure (SMILES): O=c1c(Cl)c(OCc2ccc(F)cc2F)cc(CO)n1-c1c(F)cccc1F
inhibition in vivo at 5 mg/kg (Rattus norvegicus [5]): 81% | IC50 (PBMC): 0.045 µM | inhibition in vivo at 60 mg/kg (Rattus norvegicus [32]): 33%

IC50 [1]: 0.008 µM
Structure (SMILES): CN(C)Cc1cc(OCc2ccc(F)cc2F)c(Cl)c(=O)n1-c1c(F)cccc1F

inhibition [2]: < 50% | solubility [3]: < 0.01 mg/mL | inhibition [4]: < 50% | IC50 [1]: 0.012 µM | inhibition [6]: < 50% | half-life [8]: 3.4 h | inhibition [9]: < 50% | inhibition [10]: Active | remaining at 0.75 h, 2 µM [11]: 97% | inhibition [12]: < 50% | inhibition [13]: < 50% | inhibition [14]: < 50% | inhibition [15]: < 50% | inhibition [16]: < 50% | inhibition [17]: < 50% | inhibition [18]: < 50% | inhibition [19]: < 50% | inhibition [20]: < 50% | inhibition [21]: < 50% | inhibition [22]: < 50% | inhibition [23]: Active | inhibition [24]: < 50% | inhibition [25]: < 50% | inhibition [26]: < 50% | inhibition [27]: < 50% | inhibition [28]: < 50% | bioavailability [39]: 93% | inhibition [29]: < 50% | inhibition [30]: < 50% | clearance [31]: 0.56 L/h/kg | inhibition [33]: < 50% | inhibition [34]: < 50% | inhibition [35]: < 50% | remaining at 0.75 h, 2 µM [36]: 100% | bioavailability [40]: 7% | inhibition [37]: < 50%
Structure (SMILES): Cc1cc(OCc2ccc(F)cc2F)c(Br)c(=O)n1-c1cccc(C(N)=O)c1
inhibition in vivo at 5 mg/kg (Rattus norvegicus [5]): 89% | IC50 (PBMC): 0.064 µM | inhibition in vivo at 60 mg/kg (Rattus norvegicus [32]): 40%
